How the values were obtained:
[1] = target: NAD(P)H dehydrogenase [quinone] 1 (Homo sapiens) (UniProt P15559); assay: Activity at human recombinant NQO1 assessed as average rate of irreversible NADH oxidation after 30 to 40 mins by HPLC analysis
Method in brief: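 Recombinant human NQO1 incubated with 50 µM quinone and 200 µM NADH in 25 mM Tris-HCl pH 7.4, 30–40 min at 22 °C. Reverse-phase C18 HPLC with methanol/10 mM potassium phosphate pH 6.0 gradient; NADH oxidation quantified at 340 nm. Average rate expressed as µmol NADH oxidized/min/mg NQO1.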

[2] = target: NAD(P)H dehydrogenase [quinone] 1 (Homo sapiens) (UniProt P15559); assay: Activity at human recombinant NQO1 assessed as initial rate of cytochrome c reduction during the first 0 to 30 s by spectrophotometry

Chain of NAD(P)H dehydrogenase [quinone] 1 (Homo sapiens) (P15559 whole entry): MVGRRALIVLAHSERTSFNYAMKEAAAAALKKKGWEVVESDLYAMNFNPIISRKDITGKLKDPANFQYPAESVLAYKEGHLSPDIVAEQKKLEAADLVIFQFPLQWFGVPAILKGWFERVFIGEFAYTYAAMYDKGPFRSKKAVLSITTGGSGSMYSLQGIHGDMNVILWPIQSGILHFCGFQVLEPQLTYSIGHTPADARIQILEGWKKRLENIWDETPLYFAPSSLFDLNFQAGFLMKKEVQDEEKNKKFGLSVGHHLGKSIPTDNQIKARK

What does the source list for `COC(=O)c1cc2c(s1)C(=O)C=C(OC)C2=O`?
Activity [1]: 53.9 µmol/min/mg; Activity [2]: 555 µmol/min/mg

Which Activity [1] does the source give for `COC1=CC(=O)c2sc(CO)cc2C1=O` here?
Its Activity is 63.8 µmol/min/mg.

What about the Activity [2] of the same compound?
Its Activity is 927 µmol/min/mg.

How did the Activity [1] turn out when `COC1=CC(=O)c2c(c(C)c(CO)n2C)C1=O` was run?
The Activity was 2.49 µmol/min/mg.

Which results are given for `COC1=CC(=O)c2sc(COC(C)=O)cc2C1=O`?
Activity [1]: 24.5 µmol/min/mg; Activity [2]: 900 µmol/min/mg

`COC1=CC(=O)c2c(c(C)nn2C)C1=O` was tested. Which Activity [1] did it give?
The Activity was 19.6 µmol/min/mg.

And the Activity [2]?
The Activity was 55.3 µmol/min/mg.

How did the Activity [2] turn out when `COC1=CC(=O)c2sc(C)c(CO)c2C1=O` was run?
The Activity was 236 µmol/min/mg.

Which Activity [1] does the source give for `COC1=CC(=O)c2c(c(CO)c(C)n2C)C1=O` here?
Its Activity is 1.25 µmol/min/mg.

For `COC1=CC(=O)c2onc(C)c2C1=O`, which Activity [1] is on record?
The Activity was 27.6 µmol/min/mg.

What about the Activity [2] of the same compound?
Its Activity is 290 µmol/min/mg.

What does the source list for `COC1=CC(=O)c2sc(C)cc2C1=O`?
Activity [1]: 5.51 µmol/min/mg; Activity [2]: 553 µmol/min/mg

Which Activity [1] does the source give for `COC1=CC(=O)c2oc(C)c(C(C)O)c2C1=O` (stereo not given) here?
The Activity was 87.9 µmol/min/mg.

And the Activity [2]?
Its Activity is 585 µmol/min/mg.

`COC1=CC(=O)c2sc(C=O)cc2C1=O` was tested. Which Activity [1] did it give?
The Activity was 27.4 µmol/min/mg.

What about the Activity [2] of the same compound?
Its Activity is 897 µmol/min/mg.

How did the Activity [1] turn out when `COC1=CC(=O)c2c(c(CO)nn2C)C1=O` was run?
The Activity was 38.1 µmol/min/mg.

What about the Activity [2] of the same compound?
The Activity was 247 µmol/min/mg.

How did the Activity [1] turn out when `COC1=CC(=O)c2oc(CO)c(C)c2C1=O` was run?
The Activity was 80.8 µmol/min/mg.

And the Activity [2]?
The Activity was 1020 µmol/min/mg.

How did the Activity [2] turn out when `CC1=CC(=O)c2ccccc2C1=O` was run?
The Activity was 1220 µmol/min/mg.

How did the Activity [2] turn out when `COC1=CC(=O)c2sc(CO)c(C)c2C1=O` was run?
Its Activity is 468 µmol/min/mg.
